Experimental data of several laboratories.
Lines come from different studies, so protocols differ.
Route: oral

Structure (SMILES) | test system | conditions | bioavailability [%]
CN(C)C(=O)c1cc2cnc(Nc3ccc(-c4ccc5c(=O)cc(N6CCOCC6)oc5c4)cc3)nc2n1C1CCCC1.Cl | BALB/c mouse, plasma | 20 mg/kg | 29
Cc1ccc(OCC(=O)N[C@@H](Cc2c[nH]c3ccccc23)C(=O)OC(C)C)cc1 | male Sprague-Dawley mouse, plasma | 20 mg/kg | 39
CC(C)[C@@H](CS(=O)(=O)C(C)C)N1C(=O)[C@@](C)(CC(=O)O)C[C@H](c2cccc(Cl)c2)[C@H]1c1ccc(Cl)cc1 | FVB mouse, plasma | 20 mg/kg, single dose | 16
O=C1CCC(N2Cc3cc(C4CCN(Cc5ccccc5)CC4)ccc3C2=O)C(=O)N1 (centres unmarked) | male CD-1 mouse, plasma | 3 mg/kg | 63.8
C=CCn1c(=O)c2cnc(Nc3ccc(N4CCN(C)CC4)cc3)nc2n1-c1ccc2c(n1)[C@@](O)(CC)CC2 | mouse, plasma | 60 mg/kg | 98
COCC(=O)N1CCc2[nH]c3c(Cl)c(Cl)ccc3c2[C@@H]1C | C57BL/6 mouse, blood | 20 mg/kg | 12.5
Cc1nc2ccc(OCc3ccc(C(F)(F)F)cc3)cc2[nH]1 | male BALB/c mouse, plasma | 10 mg/kg | 35
OCc1ccc(-c2nn(Cc3ccccc3)c3ccccc23)o1 | male CD-1 mouse, plasma | 10 mg/kg | 11
Cc1cc(-c2ccnc3[nH]cc(F)c23)cc(F)c1[C@@]1(O)[C@H](C)CN(C2CCS(=O)(=O)CC2)C[C@@H]1C | male CD-1 mouse, plasma | 3 mg/kg | 37.7
CCOC(=O)C1=C(CN2CCC[C@@H]2C(=O)Nc2ccc(B(O)O)cc2)NC(c2nccs2)=N[C@H]1c1ccc(F)cc1Br | CD-1 mouse, plasma | 10 mg/kg | 10.4
FC(F)(F)CN1CC(n2cc(Oc3ccn4nc(Cl)cc4n3)cn2)C1 | FVB mouse, blood | single dose | 46
Oc1ccc([C@@H]2Oc3ccc(O)cc3[C@@H]3CCC[C@@H]32)cc1 | male C57BL/6 mouse, plasma | 10 mg/kg | 14
NCc1ccc(-c2nn(Cc3ccccc3)c3ccccc23)o1 | male CD-1 mouse, plasma | 10 mg/kg | 34
Cc1cc(-c2ccnc3[nH]cc(F)c23)cc(F)c1[C@@]1(O)[C@H](C)CN(C(=O)CN)C[C@@H]1C | male CD-1 mouse, plasma | 3 mg/kg | 30.7
